The subject of one series is BT-474. Description: Cytotoxicity against serum-starved human BT474 cells assessed as reduction of cell survival at 10 to 30 uM after 48 hrs by Cell Titer-Glo luminescent assay. The series is classed as functional, cell-based. The method, boiled down:
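Cells were held in serum-free medium for 24 h, then exposed to compound for 48 h. Viability was read by CellTiter-Glo luminescence, and data come from three independent experiments run in duplicate. BT474 was routinely maintained in RPMI with 4 mM L-glutamine, 10% FBS and penicillin/streptomycin at 37 °C under 5% CO2.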
On the technique in general: ATP-based viability assays read luminescence as a measure of living cells.

Series [1] concerns the target Hepatocyte growth factor receptor (Homo sapiens) (UniProt P08581). The conditions noted are these: HepG2, 10 uM.
The next series concerns BaF3. Kind of series: Antiproliferative activity against IL3-stimulated mouse BA/F3 cells at 1 uM after 48 hrs by cell titre blue based spectrophotometry. The series is classed as functional. An outline of the steps: (§1)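 Ba/F3 cells expressing active kinase forms, or IL3-dependent; 2×10^4 cells/well; 1/2 serial dilutions from 0 to 10 µM (text also gives 0.1–40 µM); 48 h at 37 °C; Cell Titer Blue; absorbance at 490 nm with cell-free blank for background; proliferation as % of untreated cells; triplicate.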

The test system of the next series is GTL 16. Description: Cytotoxicity against serum-starved human GTL16 cells assessed as reduction of cell survival after 48 hrs by Cell Titer-Glo luminescent assay. The series is classed as functional, cell-based.
The nature of series [2]: Antitumor activity against human GTL16 cells xenografted in nude mouse assessed as reduction tumor weight at 30 mg/kg, ip administered for every 2 days for 21 days (reference value: 865.4 348.9 mg). The series is classed as functional, GTL 16. The conditions noted are these: route intraperitoneal. (A xenograft is tissue or cells of one species grown in another, often human tumour cells in immunodeficient mice.)

A short description of series [3]: Antitumor activity against human GTL16 cells xenografted in nude mouse assessed as reduction tumor weight at 10 to 30 mg/kg, ip administered for every 2 days for 21 days. It counts as functional, GTL 16. Set-up: scale not given: the % may be the effect or the level left. The following applies: dose mg/kg 10-30; route intraperitoneal.
Series [4] concerns the target Hepatocyte growth factor receptor (Homo sapiens) (UniProt P08581). The conditions noted are these: 10 uM.
Another series concerns Mus musculus. Description: Toxicity in human GTL16 cells xenografted nude mouse assessed as reduction of body weight at 10 to 30 mg/kg, ip administered for every 2 days for 21 days. The series is classed as organism-based. Set-up: dose 10-30 mg/kg, route intraperitoneal. The following applies: in vivo.
Another series concerns Hepatocyte. Description: Cytotoxicity against hepatocytes assessed as reduction in cell viability at 100 uM after 24 hrs by Cell Titer-Glo luminescent assay. It counts as cell-based. The method, boiled down: (§2)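 Primary embryonic cortical neuron and hepatocyte cultures exposed to compound for 24 h; viability read by Cell Titer Glo luminescence; quadruplicate.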
Series [5] has as its system MDCK. Description: Cytotoxicity against HGF-stimulated […] MDCK cells at 50 to 100 fold higher biologically active concentration. It counts as cell-based.
Series [6] concerns the target Hepatocyte growth factor receptor (Homo sapiens) (UniProt P08581). The following applies: 1 uM.
The test system of another series is HepG2. Kind of series: Cytotoxicity against serum-starved human HepG2 cells assessed as reduction of cell survival after 48 hrs by Cell Titer-Glo luminescent assay. The series is classed as functional, cell-based.
The nature of series [7]: Chemical stability in DMSO. It counts as physicochemical.
Series [8] can be described thus: Antitumor activity against human GTL16 cells xenografted in nude mouse assessed as reduction tumor weight at 10 mg/kg, ip administered for every 2 days for 21 days (reference value: 865.4 348.9 mg). The series is classed as functional, GTL 16. The conditions noted are these: route intraperitoneal.
Series [9] is described as follows: Chemical stability in methanol. The series is classed as physicochemical.
Series [10] concerns the target Hepatocyte growth factor receptor (Homo sapiens) (UniProt P08581). The conditions noted are these: BaF3; 1 uM.
The subject of series [11] is MDCK. Description: Cytotoxicity against HGF-stimulated […] MDCK cells at biologically active concentration. The series is classed as cell-based.
A short description of series [12]: Cytotoxicity against cortical neurons assessed as reduction in cell viability at 100 uM after 24 hrs by Cell Titer-Glo luminescent assay. The following applies: cortical neurone. An outline of the steps: as §2
Series [13] concerns the target Macrophage-stimulating protein receptor (Homo sapiens) (UniProt Q04912). Description: Inhibition of TEL-fused RON-mediated mouse BA/F3 cell proliferation at 1 uM after 48 hrs by cell titre blue based spectrophotometry. The following applies: BaF3. An outline of the steps:
as §1

For a further series, the system named is MCF7. Kind of series: Cytotoxicity against serum-starved human MCF7 cells over-expressing ErbB2 cells assessed as reduction of cell survival at 10 to 30 uM after 48 hrs by Cell Titer-Glo luminescent assay. It counts as functional, cell-based.
Series [14] has as its target Epidermal growth factor receptor (Homo sapiens) (UniProt P00533). Description: Inhibition of ErbB1 phosphorylation in human BT474 cells at 1 to 10 uM pretreated overnight prior to HGF stimulation by Western blot analysis. The series is classed as cell-based. The following applies: BT-474. The method, boiled down:
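BT-474 cells starved, pretreated overnight with compound at 1, 3, 10 µM, then HGF 20 ng/ml; total extracts immunoblotted for phospho-ErbBs; ERK as loading control.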
(In general: Immunoblotting shows a protein as a band on a membrane.)

A short description of series [15]: Chemical stability in chloroform. The series is classed as physicochemical.
Series [16] in a line: Chemical stability in solid state. It counts as physicochemical.

Active and inactive are the calls of the source. No cut-off for these calls is given here.

One may read the inhibition as the percentage by which the read-out fell short of the control. Consider `O=C(Cc1cc(C(F)(F)F)cc(C(F)(F)F)c1)N[C@@H](Cc1ccccc1)C(=O)Nc1ccc(-c2cn3c(n2)sc2ccccc23)cc1`, for which the outcome with BT-474 and in the series with MCF7 was inactive. Further, the inhibition in series [1] came to 30%; in series [4], 53%; in series [6], 21%. The outcome in the series with BaF3 was Active. Moreover, the Activity result is “Dose-dependent effect” in the series with GTL 16; 234.8 mg in series [2]; 70% in [3]; “Non-toxic” with Mus musculus; 28% in the series with Hepatocyte; “Toxic” with MDCK [5]. Moreover, the Activity entry in the series on HepG2 was “Dose-dependent effect”; in [8] it was 268.8 mg; with MDCK [11] it was “Non-toxic”; in [12], 12%. For the same compound, the Stability entry in series [7], in series [9], in series [15] and in series [16] was “Stable” throughout. In addition, the inhibition result in [10] and in series [13] was “Active” throughout. In series [14], the inhibition entry is “inactive”.
